Assay results from ChEMBL document CHEMBL5136969, “A niclosamide-tobramycin hybrid adjuvant potentiates cefiderocol against P. aeruginosa” (2021).
Values after ≈ are worked out from the molar mass of the structure shown.

Legend:
Type in all cases: functional
[1] = tested on: Enterococcus faecalis; assay: Antibacterial activity against Enterococcus faecalis ATCC 29212 assessed as reduction in bacterial growth after 18 hrs by microbroth dilution method
How it was run: (§1)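 CLSI microbroth dilution in MHB. Overnight cultures were adjusted to 0.5 McFarland in saline, diluted 1:50, and inoculated at about 5 × 10^5 CFU/mL. Agents were 2-fold serially diluted and incubated 18 h at 37 °C. MIC is the lowest concentration without visible turbidity, confirmed by absorbance at 590 nm. Medium with and without cells served as controls.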

[2] = tested on: Acinetobacter baumannii; assay: Antibacterial activity against Acinetobacter baumannii ATCC 17978 assessed as reduction in bacterial growth after 18 hrs by microbroth dilution method; how it was run: as §1
[3] = tested on: Pseudomonas aeruginosa; assay: Antibacterial activity against Pseudomonas aeruginosa PAO1 assessed as reduction in bacterial growth after 18 hrs by microbroth dilution method
How it was run: (§2)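 CLSI broth microdilution. Overnight cultures were adjusted in saline to 0.5 McFarland, diluted 1:50 in Mueller-Hinton broth (MHB), and inoculated at about 5 × 10^5 CFU/mL. Agents were 2-fold serially diluted in MHB, mixed 1:1 with inoculum, and held at 37 °C for 18 h. MIC was the lowest concentration with no visible turbidity, confirmed at 590 nm.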

[4] = tested on: Staphylococcus aureus; assay: Antibacterial activity against methicillin-resistant Staphylococcus aureus ATCC 33592 assessed as reduction in bacterial growth after 18 hrs by microbroth dilution method
How it was run: (§3)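 Broth microdilution per CLSI in Mueller-Hinton broth (MHB). Overnight cultures were adjusted to 0.5 McFarland in saline, diluted 1:50 in MHB, and added at about 5 × 10^5 CFU/mL final to equal volumes of 2-fold serial dilutions of agent. Incubation was 18 h at 37 °C. MIC was the lowest concentration with no visible turbidity, confirmed by absorbance at 590 nm.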

[5] = tested on: Staphylococcus epidermidis; assay: Antibacterial activity against methicillin-resistant Staphylococcus epidermidis 61589 assessed as reduction in bacterial growth after 18 hrs by microbroth dilution method; how it was run: as §3
[6] = tested on: Escherichia coli; assay: Antibacterial activity against Escherichia coli ATCC 25922 assessed as reduction in bacterial growth after 18 hrs by microbroth dilution method; how it was run: as §1
[7] = tested on: Enterococcus faecium; assay: Antibacterial activity against Enterococcus faecium ATCC 27270 assessed as reduction in bacterial growth after 18 hrs by microbroth dilution method; how it was run: as §1
[8] = tested on: Staphylococcus aureus; assay: Antibacterial activity against Staphylococcus aureus ATCC 29213 assessed as reduction in bacterial growth after 18 hrs by microbroth dilution method; how it was run: as §2

| Structure (SMILES) | MIC [1] | MIC [2] | MIC [3] | MIC [4] | MIC [5] | MIC [6] | MIC [7] | MIC [8] |
| --- | --- | --- | --- | --- | --- | --- | --- | --- |
| NC[C@H]1O[C@H](O[C@H]2[C@H](O)[C@@H](O[C@H]3O[C@H](CO)[C@@H](O)[C@H](N)[C@H]3O)[C@H](N)C[C@@H]2N)[C@H](N)C[C@@H]1O [TOBRAMYCIN] | 8 µg/mL (≈ 17.1 µM) | 0.5 µg/mL (≈ 1.07 µM) | 0.5 µg/mL (≈ 1.07 µM) | 2 µg/mL (≈ 4.28 µM) | 8 µg/mL (≈ 17.1 µM) | 2 µg/mL (≈ 4.28 µM) | 16 µg/mL (≈ 34.2 µM) | 0.5 µg/mL (≈ 1.07 µM) |
| O=C(Nc1ccc([N+](=O)[O-])cc1Cl)c1cc(Cl)ccc1O [NICLOSAMIDE] | 2 µg/mL (≈ 6.11 µM) | > 128 µg/mL | > 128 µg/mL | 0.25 µg/mL (≈ 0.764 µM) | 1 µg/mL (≈ 3.06 µM) | > 128 µg/mL | 2 µg/mL (≈ 6.11 µM) | 1 µg/mL (≈ 3.06 µM) |
